The source made the active and inactive calls. No cut-off for these calls is given here.
Key:
[1] = Cytotoxicity against human MKN45 cells by MTT assay; assay type: functional, cell-based; conditions: MKN-45
[2] = biological target: Histone deacetylase (Homo sapiens) (UniProt Q13547+O15379+Q9UBN7+Q92769+Q9UQL6+Q8WUI4+Q9BY41+Q96DB2+P56524+Q9UKV0+Q969S8); conditions: HCT-116, 1 uM
HT-29 = assay: Cytotoxicity against human HT-29 cells by MTT assay; assay type: functional, cell-based
[3] = biological target: T1, Polyamine deacetylase HDAC10 (Homo sapiens, UniProt Q969S8); assay: Inhibition of HDAC10 (unknown origin) by fluorescence assay
T1 sequence (Q969S8 whole entry): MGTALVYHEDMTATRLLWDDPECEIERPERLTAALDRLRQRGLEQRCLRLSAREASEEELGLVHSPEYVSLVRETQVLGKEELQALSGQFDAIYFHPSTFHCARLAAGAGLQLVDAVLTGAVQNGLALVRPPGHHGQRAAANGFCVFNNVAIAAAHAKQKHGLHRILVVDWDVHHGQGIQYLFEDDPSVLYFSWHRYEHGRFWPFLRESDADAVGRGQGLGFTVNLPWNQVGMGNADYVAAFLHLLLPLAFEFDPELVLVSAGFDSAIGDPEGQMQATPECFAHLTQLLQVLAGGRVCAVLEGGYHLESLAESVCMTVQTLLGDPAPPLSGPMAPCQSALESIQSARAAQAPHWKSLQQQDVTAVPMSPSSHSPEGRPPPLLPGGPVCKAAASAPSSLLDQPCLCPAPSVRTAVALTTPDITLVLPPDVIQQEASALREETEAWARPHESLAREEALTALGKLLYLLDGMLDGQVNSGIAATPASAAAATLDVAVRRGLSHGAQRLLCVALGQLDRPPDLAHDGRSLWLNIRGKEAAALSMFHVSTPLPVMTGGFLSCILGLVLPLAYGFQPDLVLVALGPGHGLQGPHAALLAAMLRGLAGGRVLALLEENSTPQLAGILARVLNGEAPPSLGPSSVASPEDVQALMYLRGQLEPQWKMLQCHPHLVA
Summary of the method: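 Run by a contract testing lab. Compounds were dissolved in DMSO and tested in 10-dose IC50 mode, using 3-fold serial dilution starting at 10 μM. IC50 was taken from the dose series.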

O=C(/C=C/c1cccc(S(=O)(=O)n2ccc3cccnc32)c1)NO
IC50 [1]: 2510 nM
inhibition [2]: inactive
IC50 (HT-29): 1240 nM
IC50 [3]: 4130 nM

Source: ChEMBL document CHEMBL3259569 (J Med Chem, 2014)
